Measurements published in ChEMBL document CHEMBL2046318, “Synthesis and biological evaluation of novel flavonols as potential anti-prostate cancer agents” (Eur J Med Chem, 2012).
pIC50: −log10 of the molar value.

Experiments:
CWR22R [1] = experiment: Inhibition of prostate specific antigen expression in human 22Rv1 cells assessed as PSA protein level at 20 uM after 72 hrs by densitometry relative to untreated control; assay type: functional; parameters: scale not given: the % may be the effect or the level left
Outline: (§1)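 22rv1 cells were seeded at 2 × 10^5 per well, left to adhere overnight, then treated for 72 h at 10 or 20 µM. Cells were lysed in NP-40/deoxycholate/SDS buffer with protease and phosphatase inhibitors. 15 µg protein was run on SDS-PAGE and blotted, then probed with AR, PSA and actin antisera and an HRP secondary. Bands were quantified by densitometry as % of vehicle control, mean of 3–5 replicates with SD.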

CWR22R [2] = experiment: Inhibition of prostate specific antigen expression in human 22Rv1 cells assessed as PSA protein level at 10 uM after 72 hrs by densitometry relative to untreated control; assay type: functional; parameters: scale not given: the % may be the effect or the level left; outline: as §1
CWR22R [3] = experiment: Antiproliferative activity against human 22Rv1 cells incubated up to 144 hrs by Coulter particle count and size analyzer; assay type: functional, cell-based; settings: 22Rv1, 144 h
Outline: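 22rv1 cells in RPMI 1640 with 10% FBS were seeded at 5 × 10^3 per well, left to adhere overnight, then exposed to agents in DMSO (final DMSO <0.1%) for up to 144 h. Cells were trypsinised and counted on a Coulter counter. Cell number as % of DMSO control was plotted against log concentration at 144 h, and the IC50 was taken from the straight-line fit. Mean of 3–6 experiments.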

CWR22R [4] = experiment: Inhibition of androgen receptor expression in human 22Rv1 cells assessed as AR protein level at 10 uM after 72 hrs by densitometry relative to untreated control; assay type: functional; parameters: scale not given: the % may be the effect or the level left; outline: as §1
CWR22R [5] = experiment: Inhibition of androgen receptor expression in human 22Rv1 cells assessed as AR protein level at 20 uM after 72 hrs by densitometry relative to untreated control; assay type: functional; parameters: scale not given: the % may be the effect or the level left; outline: as §1
CWR22R [6] = experiment: Growth inhibition of human 22Rv1 cells at 50 uM incubated up to 144 hrs by Coulter particle count and size analyzer; assay type: functional; settings: 22Rv1, 144 h, read-out: GI
CWR22R [7] = experiment: Growth inhibition of human 22Rv1 cells at 0.1 uM incubated up to 144 hrs by Coulter particle count and size analyzer; assay type: functional; settings: 22Rv1, 144 h, read-out: GI
CWR22R [8] = experiment: Growth inhibition of human 22Rv1 cells at 0.01 uM incubated up to 144 hrs by Coulter particle count and size analyzer; assay type: functional; settings: 22Rv1, 144 h, read-out: GI

Compound: COc1cc(-c2oc3ccccc3c(=O)c2O)cc(OC)c1OC
- Activity (CWR22R [1]): 23%
- Activity (CWR22R [2]): 21%
- pIC50 (CWR22R [3]): 5.51
- Activity (CWR22R [4]): 96%
- Activity (CWR22R [5]): 62%

Compound: O=c1c(O)c(-c2cc(O)c(O)c(O)c2)oc2ccccc12
- Activity (CWR22R [1]): 109%
- Activity (CWR22R [2]): 110%
- pIC50 (CWR22R [3]): 5.11
- Activity (CWR22R [4]): 94%
- Activity (CWR22R [5]): 89%

Compound: COc1cc(-c2oc3ccccc3c(=O)c2OC)cc(OC)c1OC
- Activity (CWR22R [1]): 149%
- Activity (CWR22R [2]): 167%
- pIC50 (CWR22R [3]): 5.59
- Activity (CWR22R [4]): 94%
- Activity (CWR22R [5]): 80%

Compound: COc1cc(OC)cc(-c2oc3ccccc3c(=O)c2O)c1
- Activity (CWR22R [1]): 109%
- Activity (CWR22R [2]): 133%
- pIC50 (CWR22R [3]): 4.91
- Activity (CWR22R [4]): 74%
- Activity (CWR22R [5]): 72%

Compound: COc1cc(-c2oc3ccc(F)cc3c(=O)c2O)cc(OC)c1OC
- Activity (CWR22R [1]): 5%
- Activity (CWR22R [2]): 14%
- pIC50 (CWR22R [3]): 5.48
- Activity (CWR22R [4]): 91%
- Activity (CWR22R [5]): 75%

Compound: COc1cc(-c2oc3ccccc3c(=O)c2F)cc(OC)c1OC
- Activity (CWR22R [1]): 63%
- Activity (CWR22R [2]): 63%
- pIC50 (CWR22R [3]): < 4.40
- inhibition of growth at 50 µM (CWR22R [6]): 48%
- Activity (CWR22R [4]): 110%
- inhibition of growth at 0.1 µM (CWR22R [7]): 46%
- inhibition of growth at 0.01 µM (CWR22R [8]): 18%
- Activity (CWR22R [5]): 125%

Compound: COc1cc(-c2oc3cc(F)ccc3c(=O)c2O)cc(OC)c1OC
- Activity (CWR22R [1]): 22%
- Activity (CWR22R [2]): 37%
- pIC50 (CWR22R [3]): 5.40
- Activity (CWR22R [4]): 112%
- Activity (CWR22R [5]): 75%

Compound: O=c1c(O)c(-c2cc(O)c(O)c(O)c2)oc2cc(F)ccc12
- Activity (CWR22R [1]): 106%
- Activity (CWR22R [2]): 111%
- pIC50 (CWR22R [3]): 4.94
- Activity (CWR22R [4]): 100%
- Activity (CWR22R [5]): 94%

Compound: COc1cc(-c2oc3cc(F)cc(F)c3c(=O)c2O)cc(OC)c1OC
- Activity (CWR22R [1]): 68%
- Activity (CWR22R [2]): 95%
- pIC50 (CWR22R [3]): 5.23
- Activity (CWR22R [4]): 100%
- Activity (CWR22R [5]): 103%

Compound: O=c1c(O)c(-c2cc(O)c(O)c(O)c2)oc2cc(F)cc(F)c12
- Activity (CWR22R [1]): 132%
- Activity (CWR22R [2]): 134%
- pIC50 (CWR22R [3]): 5.20
- Activity (CWR22R [4]): 118%
- Activity (CWR22R [5]): 90%

Compound: COc1ccc(-c2oc3cc(F)cc(F)c3c(=O)c2O)cc1OC
- Activity (CWR22R [1]): 88%
- Activity (CWR22R [2]): 78%
- pIC50 (CWR22R [3]): 5.13
- Activity (CWR22R [4]): 110%
- Activity (CWR22R [5]): 94%

Compound: O=c1c(O)c(-c2ccc(O)c(O)c2)oc2cc(F)cc(F)c12
- Activity (CWR22R [1]): 22%
- Activity (CWR22R [2]): 61%
- pIC50 (CWR22R [3]): 4.79
- Activity (CWR22R [4]): 116%
- Activity (CWR22R [5]): 86%

Compound: COc1ccc(-c2oc3cc(F)cc(F)c3c(=O)c2O)cc1
- Activity (CWR22R [1]): 66%
- Activity (CWR22R [2]): 85%
- pIC50 (CWR22R [3]): 4.80
- Activity (CWR22R [4]): 115%
- Activity (CWR22R [5]): 111%

Compound: O=c1c(O)c(-c2ccc(O)cc2)oc2cc(F)cc(F)c12
- Activity (CWR22R [1]): 33%
- Activity (CWR22R [2]): 77%
- pIC50 (CWR22R [3]): 4.54
- Activity (CWR22R [4]): 136%
- Activity (CWR22R [5]): 96%

Compound: COc1ccc(-c2oc3cc(F)ccc3c(=O)c2O)cc1OC
- Activity (CWR22R [1]): 70%
- Activity (CWR22R [2]): 78%
- pIC50 (CWR22R [3]): < 4.40
- Activity (CWR22R [4]): 129%
- Activity (CWR22R [5]): 120%

Compound: O=c1c(O)c(-c2ccc(O)c(O)c2)oc2cc(F)ccc12
- Activity (CWR22R [1]): 18%
- Activity (CWR22R [2]): 21%
- pIC50 (CWR22R [3]): 5.04
- Activity (CWR22R [4]): 108%
- Activity (CWR22R [5]): 59%

Compound: COc1ccc(-c2oc3cc(F)ccc3c(=O)c2O)cc1
- Activity (CWR22R [1]): 62%
- Activity (CWR22R [2]): 70%
- pIC50 (CWR22R [3]): 5.15
- Activity (CWR22R [4]): 112%
- Activity (CWR22R [5]): 104%

Compound: O=c1c(O)c(-c2ccc(O)cc2)oc2cc(F)ccc12
- Activity (CWR22R [1]): 3%
- Activity (CWR22R [2]): 32%
- pIC50 (CWR22R [3]): 5.08
- Activity (CWR22R [4]): 129%
- Activity (CWR22R [5]): 64%

Compound: COc1cccc(-c2oc3ccccc3c(=O)c2O)c1
- Activity (CWR22R [1]): 13%
- Activity (CWR22R [2]): 27%
- pIC50 (CWR22R [3]): 5.28
- Activity (CWR22R [4]): 64%
- Activity (CWR22R [5]): 23%

Compound: COc1ccc(-c2oc3ccccc3c(=O)c2O)cc1
- Activity (CWR22R [1]): 115%
- Activity (CWR22R [2]): 127%
- pIC50 (CWR22R [3]): 4.52
- Activity (CWR22R [4]): 71%
- Activity (CWR22R [5]): 61%

Compound: COc1ccc(-c2oc3ccccc3c(=O)c2O)cc1OC [3-HYDROXY-3',4'-DIMETHOXYFLAVONE]
- Activity (CWR22R [1]): 56%
- Activity (CWR22R [2]): 61%
- pIC50 (CWR22R [3]): 4.91
- Activity (CWR22R [4]): 63%
- Activity (CWR22R [5]): 81%

Compound: O=c1c(O)c(-c2ccc(O)c(O)c2)oc2cc(O)ccc12 [FISETIN]
- Activity (CWR22R [1]): 44%
- Activity (CWR22R [2]): 51%
- pIC50 (CWR22R [3]): 4.59
- Activity (CWR22R [4]): 109%
- Activity (CWR22R [5]): 101%

Compound: O=c1c(O)c(-c2ccccc2)oc2ccccc12 [FLAVONOL]
- Activity (CWR22R [1]): 80%
- Activity (CWR22R [2]): 124%
- pIC50 (CWR22R [3]): 4.83
- Activity (CWR22R [4]): 100%
- Activity (CWR22R [5]): 92%

Compound: O=c1c(O)c(-c2ccc(O)cc2)oc2cc(O)cc(O)c12 [KAEMPFEROL]
- Activity (CWR22R [1]): 37%
- Activity (CWR22R [2]): 33%
- pIC50 (CWR22R [3]): < 4.40
- Activity (CWR22R [4]): 128%
- Activity (CWR22R [5]): 131%

Compound: O=c1c(O)c(-c2cc(O)c(O)c(O)c2)oc2cc(O)cc(O)c12 [MYRICETIN]
- Activity (CWR22R [1]): 121%
- Activity (CWR22R [2]): 110%
- pIC50 (CWR22R [3]): 4.88
- Activity (CWR22R [4]): 119%
- Activity (CWR22R [5]): 114%

Compound: O=c1c(O)c(-c2ccc(O)c(O)c2)oc2cc(O)cc(O)c12 [QUERCETIN]
- Activity (CWR22R [1]): 31%
- Activity (CWR22R [2]): 40%
- pIC50 (CWR22R [3]): 4.81
- Activity (CWR22R [4]): 114%
- Activity (CWR22R [5]): 120%

Compound: O=c1c(O)c(-c2ccc(O)cc2)oc2cc(O)ccc12 [RESOKAEMPFEROL]
- Activity (CWR22R [1]): 39%
- Activity (CWR22R [2]): 47%
- pIC50 (CWR22R [3]): 4.52
- Activity (CWR22R [4]): 141%
- Activity (CWR22R [5]): 125%

Compound: O=c1c(O)c(-c2cc(O)c(O)c(O)c2)oc2cc(O)ccc12 [ROBINETIN]
- Activity (CWR22R [1]): 111%
- Activity (CWR22R [2]): 69%
- pIC50 (CWR22R [3]): 5.15
- Activity (CWR22R [4]): 84%
- Activity (CWR22R [5]): 102%
